# The source made the active and inactive calls. The rule behind the calls is not given here.
# Key:
# Prothrombin [1] = biological target: T1, Prothrombin (Homo sapiens, UniProt P00734); experiment: Inhibition of human thrombin amidolytic activity using D-Phe-Pip-Arg-pNA as substrate at 0.1 to 1000 uM preincubated for 10 mins followed by substrate addition measured every 12 secs for 10 mins by spectrophotometric analysis
# Method in brief: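 Human plasma thrombin (17.6 nM in 50 mM TBS pH 7.4) preincubated 10 min at 37 °C with compound (from 10 mM stocks in 50% DMSO; final DMSO 5%, final thrombin 15.8 nM), then added to 3 mM D-Phe-Pip-Arg-pNA stock.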
# Prothrombin [2] = biological target: T1, Prothrombin; experiment: Inhibition of human thrombin assessed as inhibition of fibrinogen gamma-gamma chain formation at IC50 after 15 mins by SDS-PAGE analysis
# Method in brief: (§1)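 Fibrinogen isolated from human plasma, containing factor XIII (3 mg/ml in 50 mM TBS, 5 mM CaCl2), mixed with thrombin (final 10.4 nM) that was preincubated with compound. Incubated at 37 °C and stopped at 5, 15 or 30 min with urea/SDS/β-mercaptoethanol buffer. Run on 7.5 % SDS-PAGE with Coomassie stain. Aα, γ, γ–γ dimer and α-polymer bands scored.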
# Prothrombin [3] = biological target: T1, Prothrombin; experiment: Inhibition of human thrombin assessed as inhibition of band decaying corresponding to fibrinogen Aalpha chains at IC50 after 30 mins by SDS-PAGE analysis; method in brief: as §1
# Prothrombin [4] = biological target: T1, Prothrombin; experiment: Inhibition of thrombin (unknown origin) assessed as hydrolysis of N-benzoyl-phenylalanylvalyl-arginine-paranitroanilide
# Trypsin = Trypsin (Homo sapiens, UniProt P07477+P07478+P35030); experiment: Inhibition of trypsin amidolytic activity (unknown origin); assay type: protein assay
# Prothrombin [5] = biological target: T1, Prothrombin; experiment: Inhibition of human thrombin amidolytic activity using D-Phe-Pip-Arg-pNA as substrate preincubated for 10 mins followed by substrate addition measured every 12 secs for 10 mins by spectrophotometric analysis
# Prothrombin [6] = biological target: T1, Prothrombin; experiment: Inhibition of human thrombin assessed as inhibition of fibrinogen gamma-gamma chain formation at 15 uM after 5 mins by SDS-PAGE analysis; method in brief: as §1
# Prothrombin [7] = biological target: T1, Prothrombin; experiment: Inhibition of human thrombin assessed as inhibition of fibrinogen alpha-polymer formation at 15 uM after 5 mins by SDS-PAGE analysis; method in brief: as §1
# Prothrombin [8] = biological target: T1, Prothrombin; experiment: Inhibition of human thrombin assessed as inhibition of fibrinogen alpha polymer formation at IC50 after 15 mins by SDS-PAGE analysis; method in brief: as §1
# Prothrombin [9] = biological target: T1, Prothrombin; experiment: Inhibition of human thrombin assessed as response unit at 1000 uM by BIAcore analysis
# Method in brief: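 Thrombin amine-coupled on a CM5 chip (NHS/EDC, acetate pH 6.0), 25 °C, PBS pH 7.4 running buffer. Polyphenol (100 μl) injected for 600 s at 10 μl/min, followed by 200 s PBS dissociation. Bound level read in RU. Channel regenerated with 0.1 M NaOH and 0.1 M HCl.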
# Prothrombin [10] = biological target: T1, Prothrombin; experiment: Inhibition of human thrombin assessed as inhibition of fibrinogen gamma-gamma chain formation at IC50 after 5 mins by SDS-PAGE analysis; method in brief: as §1
# Prothrombin [11] = biological target: T1, Prothrombin; experiment: Inhibition of human thrombin assessed as inhibition of band decaying corresponding to fibrinogen Aalpha chains at 15 uM after 5 mins by SDS-PAGE analysis; method in brief: as §1
# Prothrombin [12] = biological target: T1, Prothrombin; experiment: Inhibition of human thrombin assessed as inhibition of band decaying corresponding to fibrinogen gamma chains at IC50 after 30 mins by SDS-PAGE analysis; method in brief: as §1
# Prothrombin [13] = biological target: T1, Prothrombin; experiment: Inhibition of human thrombin assessed as equilibrium association constant at 50 to 1000 uM by BIAcore analysis
# Prothrombin [14] = biological target: T1, Prothrombin; experiment: Inhibition of human thrombin assessed as inhibition of band decaying corresponding to fibrinogen gamma chains at 15 uM after 5 mins by SDS-PAGE analysis; method in brief: as §1
# Prothrombin [15] = biological target: T1, Prothrombin; experiment: Inhibition of human thrombin assessed as decrease in platelet aggregation preincubated for 10 mins measured for 10 mins by dual channel chrono-log aggregometric analysis
# Method in brief: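 Gel-filtered (BSA–Sepharose 2B) human platelets at 1.5 × 10^5/μl in modified Tyrode's buffer pH 7.4, prewarmed 5 min at 37 °C with stirring. Thrombin (final 2.4 nM) preincubated 10 min at 37 °C with compound, then added. Turbidimetric aggregation recorded 10 min (0.77 % DMSO final). Result given as % of control; eight independent experiments in duplicate.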
# Prothrombin [16] = biological target: T1, Prothrombin; experiment: Competitive inhibition of human thrombin using D-Phe-Pip-Arg-pNA as substrate preincubated for 10 mins followed by substrate addition measured every 12 secs for 10 mins by Lineweaver-Burk plot analysis
# Prothrombin [17] = biological target: T1, Prothrombin; experiment: Inhibition of human thrombin assessed as inhibition of fibrinogen alpha-polymer formation at IC50 after 5 mins by SDS-PAGE analysis; method in brief: as §1
# Prothrombin [18] = biological target: T1, Prothrombin; experiment: Inhibition of human thrombin assessed as inhibition of fibrinogen polymerization preincubated for 10 mins followed by fibrionogen addition measured for 20 mins
# Method in brief: (§2)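 Thrombin preincubated with compound 10 min at 37 °C, then added (final 10.4 nM) to human fibrinogen (3 mg/ml) in 50 mM TBS with 5 mM CaCl2, pH 7.4. Turbidity at 595 nm read every 12 s for 20 min at 37 °C. Vmax expressed as % of solvent control; 12 independent experiments in duplicate.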
# Prothrombin [19] = biological target: T1, Prothrombin; experiment: Inhibition of human thrombin assessed as inhibition of fibrinogen polymerization at 50 uM preincubated for 10 mins followed by fibrionogen addition measured for 20 mins; method in brief: as §2
# [20] = biological target: Urokinase-type plasminogen activator (Homo sapiens, UniProt P00749); experiment: Inhibition of urokinase amidolytic activity (unknown origin)
# Prothrombin [21] = biological target: T1, Prothrombin; experiment: Inhibition of human thrombin assessed as decrease in platelet aggregation at 25 to 250 uM preincubated for 10 mins measured for 10 mins by dual channel chrono-log aggregometric analysis
# Method in brief: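 Human plasma thrombin (17.6 nM in 50 mM TBS, pH 7.4) preincubated 10 min at 37 °C with compound from 50% DMSO stock (9:1 v/v). Added to gel-filtered human platelets in modified Tyrode's buffer (1.5 × 10^5/μl), pre-warmed 5 min at 37 °C with stirring; final thrombin 2.4 nM, DMSO 0.77%. Turbidimetric aggregation followed for 10 min. Given as % of solvent control; eight independent experiments in duplicate.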
# Prothrombin [22] = biological target: T1, Prothrombin; experiment: Inhibition of human thrombin assessed as inhibition of fibrinogen gamma-gamma chain formation at 250 uM after 15 mins by SDS-PAGE analysis
# Method in brief: (§3)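 Thrombin preincubated 10 min at 37 °C with compound, then mixed with human fibrinogen (3 mg/ml, containing factor XIII) in 50 mM TBS with 5 mM CaCl2; final thrombin 10.4 nM, 37 °C. Stopped at 5, 15, 30 min with urea/SDS/β-mercaptoethanol buffer. Run on 7.5% SDS-PAGE, Coomassie stained, scored for γ–γ dimer and α-polymer bands.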
# Prothrombin [23] = biological target: T1, Prothrombin; experiment: Inhibition of human thrombin assessed as inhibition of fibrinogen gamma-gamma chain formation at 250 uM after 5 mins by SDS-PAGE analysis; method in brief: as §3
# Prothrombin [24] = biological target: T1, Prothrombin; experiment: Inhibition of human thrombin assessed as inhibition of fibrinogen alpha-polymer formation at 250 uM after 15 mins by SDS-PAGE analysis; method in brief: as §3
# Prothrombin [25] = biological target: T1, Prothrombin; experiment: Inhibition of human thrombin assessed as inhibition of fibrinogen alpha-polymer formation at 250 uM after 5 mins by SDS-PAGE analysis; method in brief: as §3
# Prothrombin [26] = biological target: T1, Prothrombin; experiment: Inhibition of human thrombin assessed as inhibition of fibrinogen polymerization at 1000 uM preincubated for 10 mins followed by fibrionogen addition measured for 20 mins
# Method in brief: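 Thrombin preincubated 10 min at 37 °C with compound, then added to human fibrinogen (3 mg/ml) in 50 mM TBS, 5 mM CaCl2, pH 7.4; final thrombin 10.4 nM. Turbidity at 595 nm read every 12 s for 20 min at 37 °C. Vmax expressed as % of solvent control; mean ± SD of 12 independent experiments in duplicate.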
# Prothrombin [27] = biological target: T1, Prothrombin; conditions: 150 to 1000 uM
# Prothrombin [28] = biological target: T1, Prothrombin; conditions: 150 to 1000 uM; remark: listed apart in the source
# Prothrombin [29] = biological target: T1, Prothrombin; conditions: 125 to 1000 uM
# Prothrombin [30] = biological target: T1, Prothrombin; conditions: 125 to 1000 uM; remark: listed apart in the source
# Prothrombin [31] = biological target: T1, Prothrombin; conditions: 5 uM
# Prothrombin [32] = biological target: T1, Prothrombin; conditions: 50 to 1000 uM
# Prothrombin [33] = biological target: T1, Prothrombin; conditions: 75 to 750 uM
smiles,measurement,setting,value
C[C@@H]1O[C@@H](O[C@H]2[C@H](Oc3cc(O)c4c(c3)O[C@H](c3ccc(O)cc3)CC4=O)O[C@H](CO)[C@@H](O)[C@@H]2O)[C@H](O)[C@H](O)[C@H]1O,inhibition,Prothrombin [1],inactive
O=c1c(-c2ccc(O)cc2)coc2cc(O)cc(O)c12,inhibition,Prothrombin [1],inactive
O=c1c(O)c(-c2ccc(O)c(O)c2)oc2cc(O)cc(O)c12 [QUERCETIN],inhibition,Prothrombin [2],inactive
same,inhibition,Prothrombin [3],inactive
same,IC50,Prothrombin [4],30 µM
same,IC50,Trypsin,15.4 µM
same,inhibition,Prothrombin [5],Dose-dependent effect
same,inhibition,Prothrombin [6],Active
same,inhibition,Prothrombin [7],Active
same,inhibition,Prothrombin [8],inactive
same,RU,Prothrombin [9],1880
same,inhibition,Prothrombin [10],Active
same,inhibition,Prothrombin [11],Active
same,inhibition,Prothrombin [12],inactive
same,Ka,Prothrombin [13],2.59 ×10⁷ /M
same,inhibition,Prothrombin [14],Active
same,inhibition,Prothrombin [15],Dose-dependent effect
same,inhibition,Prothrombin [16],Active
same,inhibition,Prothrombin [17],Active
same,inhibition,Prothrombin [18],Dose-dependent effect
same,inhibition,Prothrombin [19],Active
same,IC50,[20],12.1 µM
COc1ccc([C@@H]2CC(=O)c3c(O)cc(O)cc3O2)cc1O,inhibition,Prothrombin [1],inactive
COc1cc(C2Oc3cc([C@H]4Oc5cc(O)cc(O)c5C(=O)[C@@H]4O)ccc3OC2CO)ccc1O (some centres undefined) [SILIBININ],IC50,Prothrombin [4],20.9 µM
same,IC50,Trypsin,3.7 µM
same,inhibition,Prothrombin [5],Dose-dependent effect
same,inhibition,Prothrombin [21],Active
same,inhibition,Prothrombin [22],inactive
same,inhibition,Prothrombin [23],Active
same,inhibition,Prothrombin [24],inactive
same,inhibition,Prothrombin [25],Active
same,RU,Prothrombin [9],1420
same,inhibition,Prothrombin [26],Active
same,Ka,Prothrombin [13],5.39 ×10⁴ /M
same,inhibition,Prothrombin [16],Active
same,inhibition,Prothrombin [18],Dose-dependent effect
same,IC50,[20],21 µM
Oc1cc(O)c2c(c1)O[C@H](c1ccc(O)c(O)c1)[C@H](O)C2,inhibition,Prothrombin [5],Dose-dependent effect
same,inhibition,Prothrombin [27],inactive
same,inhibition,Prothrombin [28],inactive
same,Ka,Prothrombin [13],1.92 ×10² /M
same,inhibition,Prothrombin [16],Active
same,inhibition,Prothrombin [18],inactive
Oc1cc(O)c2c(c1)O[C@H](c1ccc(O)c(O)c1)[C@@H](O)C2,inhibition,Prothrombin [29],inactive
same,inhibition,Prothrombin [5],Dose-dependent effect
same,Ka,Prothrombin [13],2.03 ×10⁴ /M
same,inhibition,Prothrombin [16],Active
same,inhibition,Prothrombin [18],inactive
same,inhibition,Prothrombin [30],inactive
O=C(O)/C=C/c1ccc(O)cc1,inhibition,Prothrombin [1],inactive
O=C(O)c1cc(O)c(O)c(O)c1,inhibition,Prothrombin [1],inactive
C[C@@H]1O[C@@H](OC[C@H]2O[C@@H](Oc3c(-c4ccc(O)c(O)c4)oc4cc(O)cc(O)c4c3=O)[C@H](O)[C@@H](O)[C@@H]2O)[C@H](O)[C@H](O)[C@H]1O,inhibition,Prothrombin [1],inactive
Oc1cc(O)c2c(c1)O[C@H](c1ccc(O)c(O)c1)[C@H](O)[C@H]2c1c(O)cc(O)c2c1O[C@H](c1ccc(O)c(O)c1)[C@H](O)C2,inhibition,Prothrombin [1],inactive
O=C(/C=C/c1ccc(O)c(O)c1)O[C@@H]1C[C@](O)(C(=O)O)C[C@@H](O)[C@H]1O,inhibition,Prothrombin [1],inactive
O=C1C[C@@H](c2ccc(O)cc2)Oc2cc(O)cc(O)c21,inhibition,Prothrombin [1],inactive
COc1ccc([C@@H]2CC(=O)c3c(O)cc(O[C@@H]4O[C@H](CO[C@@H]5O[C@@H](C)[C@H](O)[C@@H](O)[C@H]5O)[C@@H](O)[C@H](O)[C@H]4O)cc3O2)cc1O,inhibition,Prothrombin [1],inactive
Oc1cc(O)c2cc(O)c(-c3ccc(O)c(O)c3)[o+]c2c1,inhibition,Prothrombin [2],inactive
same,inhibition,Prothrombin [3],inactive
same,inhibition,Prothrombin [5],Dose-dependent effect
same,inhibition,Prothrombin [31],Active
same,inhibition,Prothrombin [8],inactive
same,RU,Prothrombin [9],2250
same,inhibition,Prothrombin [10],Active
same,inhibition,Prothrombin [12],inactive
same,inhibition,Prothrombin [15],Dose-dependent effect
same,inhibition,Prothrombin [16],Active
same,inhibition,Prothrombin [17],Active
same,inhibition,Prothrombin [18],Dose-dependent effect
OC[C@H]1O[C@@H](Oc2cc3c(O[C@@H]4O[C@H](CO)[C@@H](O)[C@H](O)[C@H]4O)cc(O)cc3[o+]c2-c2ccc(O)c(O)c2)[C@H](O)[C@@H](O)[C@@H]1O,inhibition,Prothrombin [32],inactive
same,inhibition,Prothrombin [5],Dose-dependent effect
same,inhibition,Prothrombin [33],inactive
same,Ka,Prothrombin [13],1.15 ×10² /M
same,inhibition,Prothrombin [18],inactive
O=C(O)Cc1ccc(O)cc1,inhibition,Prothrombin [1],inactive

# Source: ChEMBL document CHEMBL2424526, “Thrombin inhibitory activity of some polyphenolic compounds” (Med Chem Res, 2013)
